Results as given in ChEMBL document CHEMBL1165950, “Design and synthesis of new potent anticancer pyrazoles with high FLT3 kinase inhibitory selectivity” (Bioorg Med Chem, 2010).

Assays:
Format in all cases: functional
[1] = tested on: CCRF-CEM; assay: Cytotoxicity against human CCRF-CEM cells assessed as cell growth at 10 uM; conditions: read-out: Activity
Outline: (§1)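 Single-dose NCI-60 screen at 10 µM. Cells were grown in RPMI 1640 with 5% FBS and 2 mM L-glutamine, then treated for 48 h at 37 °C. Protein was measured by SRB staining with absorbance at 515 nm. Percentage growth was recorded, and inhibition percentage was calculated as 100 minus growth percentage.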

[2] = tested on: HCC 2998; assay: Cytotoxicity against human HCC2998 cells assessed as cell growth at 10 uM after 48 hrs by sulforhodamine B assay; conditions: HCC 2998, 48 h, read-out: Activity
[3] = tested on: SK-MEL-28; assay: Growth inhibition of human SK-MEL-28 cells after 48 hrs by sulforhodamine B assay; conditions: SK-MEL-28, 48 h; for CC50: read-out: LC50 (the source's name)
Outline: (§2)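 NCI 60-cell screen, five-dose mode. Cells grown in RPMI 1640 with 5% FBS and 2 mM L-glutamine and plated at 5000-40,000 cells/well according to doubling time. After 24 h preincubation, a Tz plate was TCA-fixed. Five concentrations (10-fold or 1/2 log dilutions) were applied for 48 h at 37 °C. SRB staining read at 515 nm. IC50 taken from [(Ti-Tz)/(C-Tz)]×100 = 50.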

[4] = tested on: SF-295; assay: Cytotoxicity against human SF295 cells assessed as cell growth at 10 uM after 48 hrs by sulforhodamine B assay; conditions: SF-295, 48 h, read-out: Activity
[5] = tested on: HCT-116; assay: Cytotoxicity against human HCT116 cells assessed as cell growth at 100 nM after 48 hrs by sulforhodamine B assay; conditions: HCT-116, 48 h, read-out: Activity
[6] = tested on: SR; assay: Cytotoxicity against human SR cells assessed as cell growth at 1 uM after 48 hrs by sulforhodamine B assay; conditions: read-out: Activity
[7] = tested on: MCF7; assay: Cytotoxicity against human MCF7 cells assessed as cell growth at 10 uM after 48 hrs by sulforhodamine B assay; conditions: MCF7, 48 h, read-out: Activity
[8] = tested on: SK-MEL-2; assay: Cytotoxicity against human SK-MEL-2 cells assessed as cell growth at 1 uM after 48 hrs by sulforhodamine B assay; conditions: SK-MEL-2, 48 h, read-out: Activity
[9] = tested on: KM12; assay: Cytotoxicity against human KM12 cells assessed as cell growth at 10 uM; conditions: read-out: Activity
Outline: (§3)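 NCI-60 screen: cells grown in RPMI 1640 with 5% FBS and 2 mM L-glutamine, plated at 5000–40,000 cells/well according to doubling time, and preincubated 24 h at 37 °C, 5% CO2. The single 10 µM dose (DMSO stock) was added, then incubated 48 h. Cells were TCA-fixed and stained with 0.4% SRB, read at 515 nm, and growth % calculated against time-zero and control plates.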

[10] = tested on: ACHN; assay: Cytotoxicity against human ACHN cells assessed as cell growth at 0.01 uM after 48 hrs by sulforhodamine B assay; conditions: read-out: Activity
[11] = tested on: T47D; assay: Cytotoxicity against human T47D cells assessed as cell growth at 1 uM after 48 hrs by sulforhodamine B assay; conditions: read-out: Activity
[12] = tested on: RXF 393; assay: Cytotoxicity against human RXF393 cells assessed as cell growth at 0.001 uM after 48 hrs by sulforhodamine B assay; conditions: RXF 393, 48 h, read-out: Activity
[13] = tested on: HCC 2998; assay: Cytotoxicity against human HCC2998 cells assessed as cell growth at 100 nM after 48 hrs by sulforhodamine B assay; conditions: HCC 2998, 48 h, read-out: Activity
[14] = tested on: NCI-H226; assay: Cytotoxicity against human NCI-H226 cells assessed as cell growth at 10 uM after 48 hrs by sulforhodamine B assay; conditions: NCI-H226, 48 h, read-out: Activity
[15] = tested on: SR; assay: Cytotoxicity against human SR cells assessed as cell growth at 100 nM after 48 hrs by sulforhodamine B assay; conditions: read-out: Activity
[16] = tested on: NCI-H226; assay: Cytotoxicity against human NCI-H226 cells assessed as cell growth at 100 nM after 48 hrs by sulforhodamine B assay; conditions: NCI-H226, 48 h, read-out: Activity
[17] = tested on: RXF 393; assay: Cytotoxicity against human RXF393 cells assessed as cell growth at 100 nM after 48 hrs by sulforhodamine B assay; conditions: RXF 393, 48 h, read-out: Activity
[18] = tested on: MCF7; assay: Cytotoxicity against human MCF7 cells assessed as cell growth at 100 nM after 48 hrs by sulforhodamine B assay; conditions: MCF7, 48 h, read-out: Activity
[19] = tested on: DU-145; assay: Cytotoxicity against human DU145 cells assessed as cell growth at 0.01 uM after 48 hrs by sulforhodamine B assay; conditions: DU-145, 48 h, read-out: Activity
[20] = tested on: NCI-H226; assay: Growth inhibition of human NCI-H226 cells after 48 hrs by sulforhodamine B assay; conditions: NCI-H226, 48 h; for CC50: read-out: LC50 (the source's name); outline: as §2
[21] = tested on: SR; assay: Cytotoxicity against human SR cells assessed as cell growth at 0.001 uM after 48 hrs by sulforhodamine B assay; conditions: read-out: Activity
[22] = tested on: RXF 393; assay: Growth inhibition of human RXF393 cells after 48 hrs by sulforhodamine B assay; conditions: RXF 393, 48 h; outline: as §2
[23] = tested on: RXF 393; assay: Cytotoxicity against human RXF393 cells assessed as cell growth at 10 uM after 48 hrs by sulforhodamine B assay; conditions: RXF 393, 48 h, read-out: Activity
[24] = tested on: MCF7; assay: Cytotoxicity against human MCF7 cells assessed as cell growth at 0.001 uM after 48 hrs by sulforhodamine B assay; conditions: MCF7, 48 h, read-out: Activity
[25] = tested on: HCC 2998; assay: Growth inhibition of human HCC2998 cells after 48 hrs by sulforhodamine B assay; conditions: HCC 2998, 48 h; for CC50: read-out: LC50 (the source's name); outline: as §2
[26] = tested on: SK-MEL-28; assay: Cytotoxicity against human SK-MEL-28 cells assessed as cell growth at 1 uM after 48 hrs by sulforhodamine B assay; conditions: SK-MEL-28, 48 h, read-out: Activity
[27] = tested on: SR; assay: Cytotoxicity against human SR cells assessed as cell growth at 0.01 uM after 48 hrs by sulforhodamine B assay; conditions: read-out: Activity
[28] = tested on: OVCAR-8; assay: Cytotoxicity against human OVCAR8 cells assessed as cell growth at 0.01 uM after 48 hrs by sulforhodamine B assay; conditions: OVCAR-8, 48 h, read-out: Activity
[29] = tested on: SN12C; assay: Cytotoxicity against human SN12C cells assessed as cell growth at 100 nM after 48 hrs by sulforhodamine B assay; conditions: read-out: Activity
[30] = Cytotoxicity against human […] cells assessed as cell growth at 10 uM; conditions: read-out: Activity; outline: as §3
[31] = tested on: MDA-MB-435; assay: Cytotoxicity against human MDA-MB-435 cells assessed as cell growth at 0.01 uM after 48 hrs by sulforhodamine B assay; conditions: MDA-MB-435, 48 h, read-out: Activity
[32] = tested on: SK-MEL-28; assay: Cytotoxicity against human SK-MEL-28 cells assessed as cell growth at 0.001 uM after 48 hrs by sulforhodamine B assay; conditions: SK-MEL-28, 48 h, read-out: Activity
[33] = tested on: CAKI-1; assay: Cytotoxicity against human Caki1 cells assessed as cell growth at 1 uM after 48 hrs by sulforhodamine B assay; conditions: CAKI-1, 48 h, read-out: Activity
[34] = tested on: HOP-92; assay: Cytotoxicity against human HOP92 cells assessed as cell growth at 10 uM; conditions: read-out: Activity; outline: as §1
[35] = Cytotoxicity against human […] cells assessed as cell growth at 10 uM after 48 hrs by sulforhodamine B assay; conditions: read-out: Activity

Cc1cc(O)cc(-c2nn(CC#N)cc2-c2ccnc(-c3ccc(N(C)C)cc3)c2)c1
growth at 10 µM [1]: 40.3%
growth at 10 µM [2]: -98%
GI50 [3]: 5.22 µM
TGI [3]: 32.4 µM
CC50 [3]: > 100 µM
growth at 10 µM [4]: -54%
growth at 0.1 µM [5]: 87%
growth at 1 µM [6]: 17%
growth at 10 µM [7]: -61%
growth at 1 µM [8]: 11%
growth at 10 µM [9]: 27.3%
growth at 0.01 µM [10]: 82%
growth at 1 µM [11]: 5%
growth at 0.001 µM [12]: 100%
growth at 0.1 µM [13]: 87%
growth at 10 µM [14]: -38%
growth at 0.1 µM [15]: 74%
growth at 0.1 µM [16]: 100%
growth at 0.1 µM [17]: 120%
growth at 0.1 µM [18]: 50%
growth at 0.01 µM [19]: 97%
GI50 [20]: 4.18 µM
TGI [20]: 21.8 µM
CC50 [20]: > 100 µM
growth at 0.001 µM [21]: 93%
GI50 [22]: 2.87 µM
LC50 (concentration killing 50% of the starting cells) [22]: > 100 µM
TGI [22]: 61.4 µM
growth at 10 µM [23]: -46%
growth at 0.001 µM [24]: 97%
GI50 [25]: 3.19 µM
TGI [25]: 13.2 µM
CC50 [25]: 37.2 µM
growth at 1 µM [26]: 32%
growth at 0.01 µM [27]: 93%
growth at 0.01 µM [28]: 97%
growth at 0.1 µM [29]: 91%
growth at 10 µM [30]: 41.6%
growth at 0.01 µM [31]: 91%
growth at 0.001 µM [32]: 102%
growth at 1 µM [33]: 9%
growth at 10 µM [34]: 32.4%
growth at 10 µM [35]: -28%

Cc1cc(O)cc(-c2nn(CC#N)cc2-c2ccnc(-c3ccc(Oc4ccccc4)cc3)c2)c1
growth at 10 µM [2]: -95%
GI50 [3]: 4.92 µM
TGI [3]: 17 µM
CC50 [3]: 41.4 µM
growth at 10 µM [4]: -61%
growth at 0.1 µM [5]: 86%
growth at 1 µM [6]: 16%
growth at 10 µM [7]: -82%
growth at 1 µM [8]: 6%
growth at 10 µM [9]: 39.9%
growth at 0.01 µM [10]: 95%
growth at 1 µM [11]: -26%
growth at 0.001 µM [12]: 88%
growth at 0.1 µM [13]: 107%
growth at 10 µM [14]: -63%
growth at 0.1 µM [15]: 96%
growth at 0.1 µM [16]: 95%
growth at 0.1 µM [17]: 101%
growth at 0.1 µM [18]: 95%
growth at 0.01 µM [19]: 96%
GI50 [20]: 3.22 µM
TGI [20]: 12.2 µM
CC50 [20]: 64.5 µM
growth at 0.001 µM [21]: 94%
GI50 [22]: 2.08 µM
LC50 (concentration killing 50% of the starting cells) [22]: 8.92 µM
TGI [22]: 4.31 µM
growth at 10 µM [23]: -87%
growth at 0.001 µM [24]: 92%
GI50 [25]: 1.91 µM
TGI [25]: 3.39 µM
CC50 [25]: 6.02 µM
growth at 1 µM [26]: 30%
growth at 0.01 µM [27]: 95%
growth at 0.01 µM [28]: 91%
growth at 0.1 µM [29]: 86%
growth at 0.01 µM [31]: 95%
growth at 0.001 µM [32]: 91%
growth at 1 µM [33]: -24%
growth at 10 µM [35]: -14%

COc1cc(C)cc(-c2nn(CC#N)cc2-c2ccnc(-c3ccc(N(C)C)cc3)c2)c1
growth at 10 µM [2]: -76%
GI50 [3]: 0.776 µM
TGI [3]: > 100 µM
CC50 [3]: > 100 µM
growth at 10 µM [4]: -32%
growth at 0.1 µM [5]: 11%
growth at 1 µM [6]: 18%
growth at 10 µM [7]: -13%
growth at 1 µM [8]: 23%
growth at 10 µM [9]: 7.15%
growth at 0.01 µM [10]: 98%
growth at 1 µM [11]: 10%
growth at 0.001 µM [12]: 105%
growth at 0.1 µM [13]: 20%
growth at 10 µM [14]: -22%
growth at 0.1 µM [15]: 26%
growth at 0.1 µM [16]: 49%
growth at 0.1 µM [17]: -25%
growth at 0.1 µM [18]: 24%
growth at 0.01 µM [19]: 99%
GI50 [20]: 0.968 µM
TGI [20]: 127 µM
CC50 [20]: > 100 µM
growth at 0.001 µM [21]: 96%
GI50 [22]: 0.258 µM
LC50 (concentration killing 50% of the starting cells) [22]: > 100 µM
TGI [22]: 0.633 µM
growth at 10 µM [23]: -24%
growth at 0.001 µM [24]: 104%
GI50 [25]: 0.455 µM
TGI [25]: 1.93 µM
CC50 [25]: 9.69 µM
growth at 1 µM [26]: 45%
growth at 0.01 µM [27]: 97%
growth at 0.01 µM [28]: 97%
growth at 0.1 µM [29]: 44%
growth at 0.01 µM [31]: 94%
growth at 0.001 µM [32]: 100%
growth at 1 µM [33]: 4%
growth at 10 µM [35]: -28%
